Assay results from ChEMBL document CHEMBL4819144, “Structure-activity relationships of pyrimidine nucleotides containing a 5'-α,β-methylene diphosphonate at the P2Y6 receptor” (Bioorg Med Chem Lett, 2021).
pEC50, pIC50: −log10 of the molar value. Values belong to the compound of their own block, whether it stands above or below them.

Assays:
P2Y purinoceptor 6 [1] = target: T1, P2Y purinoceptor 6 (Homo sapiens, UniProt Q15077); assay: Agonist activity at human P2Y6R expressed in 1321N1 cells assessed as calcium mobilization at 3 uM measured by microplate reader method relative to control; assay type: functional, cell-based
T1 sequence (Q15077 whole entry): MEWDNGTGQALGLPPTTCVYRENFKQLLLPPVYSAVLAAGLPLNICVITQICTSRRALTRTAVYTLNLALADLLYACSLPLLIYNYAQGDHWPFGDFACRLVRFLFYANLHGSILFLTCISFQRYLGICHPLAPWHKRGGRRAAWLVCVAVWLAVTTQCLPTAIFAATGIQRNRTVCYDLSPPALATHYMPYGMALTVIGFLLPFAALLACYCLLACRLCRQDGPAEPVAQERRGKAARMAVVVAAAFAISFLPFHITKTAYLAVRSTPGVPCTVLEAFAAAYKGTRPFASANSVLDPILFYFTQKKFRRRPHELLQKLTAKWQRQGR
Method in brief: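 Human P2Y6R stably expressed in 1321N1 astrocytoma cells; fluorescence-based (FLIPR) Ca2+ mobilization read-out; agonist tested at a single 3 µM concentration and expressed as % activation.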

P2Y purinoceptor 6 [2] = target: T1, P2Y purinoceptor 6; assay: Agonist activity at human P2Y6R expressed in 1321N1 cells assessed as calcium mobilization measured by microplate reader method; assay type: functional, cell-based
[3] = target: Sigma non-opioid intracellular receptor 1 (Homo sapiens) (UniProt Q99720); assay: Displacement of [3H]-Pentazocine from sigma-1 receptor (unknown origin) at 10 uM relative to control
Chain of Sigma non-opioid intracellular receptor 1 (Homo sapiens) (Q99720 whole entry): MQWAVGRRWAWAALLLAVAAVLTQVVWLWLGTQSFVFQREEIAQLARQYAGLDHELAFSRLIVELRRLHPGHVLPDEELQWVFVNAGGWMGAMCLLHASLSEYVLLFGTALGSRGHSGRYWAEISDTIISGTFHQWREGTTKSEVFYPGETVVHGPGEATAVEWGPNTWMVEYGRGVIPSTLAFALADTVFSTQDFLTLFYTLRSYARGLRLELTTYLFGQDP

P2Y purinoceptor 14 [4] = target: T2, P2Y purinoceptor 14 (Homo sapiens, UniProt Q15391); assay: Binding affinity to human P2Y14 expressed in CHO cells; assay type: cell-based
T2 sequence (Q15391 whole entry): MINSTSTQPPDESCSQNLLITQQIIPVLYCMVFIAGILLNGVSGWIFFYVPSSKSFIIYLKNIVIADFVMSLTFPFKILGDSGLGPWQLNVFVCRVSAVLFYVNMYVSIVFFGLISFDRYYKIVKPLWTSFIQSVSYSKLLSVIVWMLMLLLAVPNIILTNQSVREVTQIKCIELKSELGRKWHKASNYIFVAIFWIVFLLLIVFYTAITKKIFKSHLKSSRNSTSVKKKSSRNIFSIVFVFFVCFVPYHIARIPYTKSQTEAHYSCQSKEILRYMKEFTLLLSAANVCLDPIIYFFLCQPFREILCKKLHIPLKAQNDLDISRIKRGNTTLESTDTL
Method in brief: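 Whole CHO cells stably expressing human P2Y14R; a fluorescent antagonist serves as tracer and binding is read by flow cytometry; IC50 from inhibition of tracer binding.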

5'-nucleotidase = target: T3, 5'-nucleotidase (Rattus norvegicus, UniProt P21588); assay: Inhibition of rat CD73 using [3H]-AMP as substrate by radiometric assay
T3 sequence (P21588 whole entry): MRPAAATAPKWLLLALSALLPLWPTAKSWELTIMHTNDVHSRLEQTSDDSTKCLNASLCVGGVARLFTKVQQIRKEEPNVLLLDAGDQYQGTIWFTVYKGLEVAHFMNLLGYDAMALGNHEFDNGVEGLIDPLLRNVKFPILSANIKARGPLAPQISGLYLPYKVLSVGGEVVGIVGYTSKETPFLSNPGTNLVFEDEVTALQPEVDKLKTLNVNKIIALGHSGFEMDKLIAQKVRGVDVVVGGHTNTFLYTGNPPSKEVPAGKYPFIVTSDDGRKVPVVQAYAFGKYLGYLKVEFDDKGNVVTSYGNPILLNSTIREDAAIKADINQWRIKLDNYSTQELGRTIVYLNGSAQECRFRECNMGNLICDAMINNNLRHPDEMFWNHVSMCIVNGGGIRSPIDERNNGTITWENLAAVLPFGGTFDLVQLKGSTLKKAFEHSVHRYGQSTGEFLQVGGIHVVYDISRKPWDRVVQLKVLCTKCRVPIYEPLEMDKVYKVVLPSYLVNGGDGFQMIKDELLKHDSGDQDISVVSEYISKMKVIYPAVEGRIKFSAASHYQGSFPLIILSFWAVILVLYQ

P2Y purinoceptor 6 [5] = target: T1, P2Y purinoceptor 6; assay: Agonist activity at human P2Y6R expressed in 1321N1 cells assessed as calcium mobilization measured by FLIPR method; assay type: functional, cell-based
Homo sapiens = species on record: Homo sapiens; assay: Selectivity ratio of IC50 for human P2Y14 expressed in CHO cells to EC50 for human P2Y6R expressed in 1321N1 cells; assay type: cell-based
Method in brief: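 The ratio divides the hP2Y14R IC50 by the hP2Y6R EC50. The IC50 comes from flow-cytometric displacement of a fluorescent antagonist tracer in whole hP2Y14R-CHO cells.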

P2Y purinoceptor 14 [6] = target: T2, P2Y purinoceptor 14; assay: Agonist activity at human P2Y14 expressed in CHO cells
P2Y purinoceptor 6 [7] = target: T1, P2Y purinoceptor 6; assay: Agonist activity at human P2Y6R expressed in 1321N1 cells by PLC assay; conditions: dose 3.0 µM, time 30.0 min
[8] = target: D(3) dopamine receptor (Homo sapiens) (UniProt P35462); assay: Displacement of [3H]-N-methylspiperone from dopamine D3 receptor (unknown origin) at 10 uM relative to control
Chain of D(3) dopamine receptor (Homo sapiens) (P35462 whole entry): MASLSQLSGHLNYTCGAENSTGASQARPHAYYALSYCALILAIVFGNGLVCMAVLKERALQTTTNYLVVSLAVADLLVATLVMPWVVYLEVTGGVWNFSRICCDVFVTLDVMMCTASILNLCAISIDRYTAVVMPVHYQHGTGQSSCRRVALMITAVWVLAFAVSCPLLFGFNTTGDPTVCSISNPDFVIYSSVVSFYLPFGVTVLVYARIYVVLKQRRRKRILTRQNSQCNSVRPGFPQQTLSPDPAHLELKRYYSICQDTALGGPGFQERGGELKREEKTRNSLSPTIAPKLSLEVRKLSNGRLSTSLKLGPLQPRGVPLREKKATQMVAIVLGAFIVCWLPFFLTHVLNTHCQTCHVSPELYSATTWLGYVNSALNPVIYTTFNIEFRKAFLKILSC

- Activity (P2Y purinoceptor 6 [1]): 5.7%
Compound: Nc1nc(=O)n([C@@H]2O[C@H](COP(=O)(O)CP(=O)(O)O)[C@@H](O)[C@H]2O)cc1F

- pEC50 (P2Y purinoceptor 6 [2]): 6.98
Compound: O=c1[nH]c(=O)n([C@@H]2O[C@H](COP(=O)(O)CP(=O)(O)O)[C@@H](O)[C@H]2O)cc1Br

- pIC50 (5'-nucleotidase): 5.74
- pEC50 (P2Y purinoceptor 14 [6]): 7.96
- EC50 (P2Y purinoceptor 6 [7]): 339 nM
Compound: O=c1ccn([C@@H]2O[C@H](COP(=O)(O)CP(=O)(O)O)[C@@H](O)[C@H]2O)c(=O)[nH]1

- pIC50 (5'-nucleotidase): < 6.00
Compound: O=c1[nH]c(=O)n([C@@H]2O[C@H](COP(=O)(O)CP(=O)(O)O)[C@@H](O)[C@H]2O)cc1F

- pIC50 (5'-nucleotidase): 6.95
Compound: O=c1[nH]/c(=N\OCc2ccccc2)ccn1[C@@H]1O[C@H](COP(=O)(O)CP(=O)(O)O)[C@@H](O)[C@H]1O

- Activity (P2Y purinoceptor 6 [1]): 2.4%
Compound: O=c1ccn([C@@H]2O[C@H](COP(=O)(O)CP(=O)(O)O)[C@@H](O)[C@@H]2O)c(=O)[nH]1

- Activity (P2Y purinoceptor 6 [1]): 3.5%
Compound: CCn1c(=O)ccn([C@@H]2O[C@H](COP(=O)(O)CP(=O)(O)O)[C@@H](O)[C@H]2O)c1=O

- pEC50 (P2Y purinoceptor 6 [2]): 7.31
- pIC50 (5'-nucleotidase): 6.79
Compound: O=c1[nH]c(=O)n([C@@H]2O[C@H](COP(=O)(O)CP(=O)(O)O)[C@@H](O)[C@H]2O)cc1I

- Activity (P2Y purinoceptor 6 [1]): 3.4%
Compound: Nc1nc(=O)n([C@@H]2O[C@H](COP(=O)(O)CP(=O)(O)O)[C@@H](O)[C@H]2O)cc1I

- Activity (P2Y purinoceptor 6 [1]): 2.7%
Compound: CCCn1c(=O)ccn([C@@H]2O[C@H](COP(=O)(O)CP(=O)(O)O)[C@@H](O)[C@H]2O)c1=O

- EC50 (P2Y purinoceptor 6 [7]): 1990 nM
Compound: O=c1ccn([C@@H]2O[C@H](COP(=O)(O)CP(=O)(O)O)[C@@H](O)[C@H]2O)c(=S)[nH]1

- pIC50 (P2Y purinoceptor 14 [4]): 4.78
Compound: O=c1[nH]c(=O)n([C@@H]2O[C@H](COP(=O)(O)CP(=O)(O)O)[C@@H](O)[C@H]2O)cc1Cl

- pIC50 (5'-nucleotidase): 6.59
Compound: CO/N=c1/ccn([C@@H]2O[C@H](COP(=O)(O)CP(=O)(O)O)[C@@H](O)[C@H]2O)c(=O)[nH]1

- pIC50 (P2Y purinoceptor 14 [4]): < 4.00
Compound: O=c1[nH]/c(=N\OCc2ccc(Cl)cc2)ccn1[C@@H]1O[C@H](COP(=O)(O)CP(=O)(O)O)[C@@H](O)[C@H]1O

- Activity (P2Y purinoceptor 6 [1]): 5.2%
Compound: O=c1cnn([C@@H]2O[C@H](COP(=O)(O)CP(=O)(O)O)[C@@H](O)[C@H]2O)c(=O)[nH]1

- Activity (P2Y purinoceptor 6 [1]): 3%
Compound: Cc1cn([C@@H]2O[C@H](COP(=O)(O)CP(=O)(O)O)[C@@H](O)[C@H]2O)c(=O)nc1N

Second part, the compound before the results:

Compound: CCn1c(=O)n([C@@H]2O[C@H](COP(=O)(O)CP(=O)(O)O)[C@@H](O)[C@H]2O)cc/c1=N/OCc1ccccc1
- Activity (P2Y purinoceptor 6 [1]): 5.7%

Compound: Cn1c(=O)n([C@@H]2O[C@H](COP(=O)(O)CP(=O)(O)O)[C@@H](O)[C@H]2O)cc/c1=N/OCc1ccccc1
- Activity (P2Y purinoceptor 6 [1]): 3.6%

Compound: O=c1[nH]/c(=N\OCc2ccc(S(F)(F)(F)(F)F)cc2)ccn1[C@@H]1O[C@H](COP(=O)(O)CP(=O)(O)O)[C@@H](O)[C@H]1O
- pEC50 (P2Y purinoceptor 6 [2]): 5.80
- inhibition [3]: 59%

Compound: O=c1[nH]/c(=N\OCc2ccc(C(F)(F)F)cc2)ccn1[C@@H]1O[C@H](COP(=O)(O)CP(=O)(O)O)[C@@H](O)[C@H]1O
- pIC50 (P2Y purinoceptor 14 [4]): < 4.00
- pIC50 (5'-nucleotidase): 7.52

Compound: O=c1[nH]/c(=N/OCc2ccccc2)c(F)cn1[C@@H]1O[C@H](COP(=O)(O)CP(=O)(O)O)[C@@H](O)[C@H]1O
- pEC50 (P2Y purinoceptor 6 [2]): 6.26
- pIC50 (P2Y purinoceptor 14 [4]): 4.67
- pEC50 (P2Y purinoceptor 6 [5]): 6.26
- pIC50 (5'-nucleotidase): 7.07
- Ratio IC50/EC50 (Homo sapiens): 39

Compound: CO/N=c1/ccn([C@@H]2O[C@H](COP(=O)(O)OP(=O)(O)O)[C@@H](O)[C@H]2O)c(=O)[nH]1
- pEC50 (P2Y purinoceptor 6 [2]): 6.31

Compound: O=c1[nH]/c(=N\OCc2ccccc2)ccn1[C@@H]1O[C@H](COP(=O)(O)OP(=O)(O)O)[C@@H](O)[C@H]1O
- pEC50 (P2Y purinoceptor 6 [2]): 6.10

Compound: Cc1cn([C@@H]2O[C@H](COP(=O)(O)CP(=O)(O)O)[C@@H](O)[C@H]2O)c(=O)[nH]/c1=N/OCc1ccccc1
- pIC50 (5'-nucleotidase): 6.49

Compound: O=c1[nH]/c(=N\OCc2cccc(Cl)c2)ccn1[C@@H]1O[C@H](COP(=O)(O)CP(=O)(O)O)[C@@H](O)[C@H]1O
- pEC50 (P2Y purinoceptor 6 [2]): 5.84
- pIC50 (P2Y purinoceptor 14 [4]): < 4.00
- pEC50 (P2Y purinoceptor 6 [5]): 5.84

Compound: O=c1ccn([C@@H]2O[C@H](COP(=O)(O)CP(=O)(O)O)[C@@H](O)[C@H]2O)c(=O)n1Cc1ccccc1
- Activity (P2Y purinoceptor 6 [1]): 5.3%

Compound: COC(=O)c1ccc(CO/N=c2/ccn([C@@H]3O[C@H](COP(=O)(O)CP(=O)(O)O)[C@@H](O)[C@H]3O)c(=O)[nH]2)cc1
- pEC50 (P2Y purinoceptor 6 [2]): 5.78
- inhibition [8]: 85%
